Measurements: ChEMBL document CHEMBL1125713, “Synthesis and antiarrhythmic activity of cis-2,6-dimethyl-alpha,alpha-diaryl-1-piperidinebutanols” (1991)

Legend:
[1] = organism: Canis familiaris; assay: Compound was evaluated for the activity rating; format: functional, Canis lupus familiaris
Method in brief: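 In ligated dogs given 5 mg/kg iv over 5 min, group % normal beats was plotted at end of dose, 20 min and 1 h. The area under this curve minus the control area was divided by the same area for an ideal response (100% normal beats for the whole hour), then multiplied by 100.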

[2] = test system: Canis familiaris; assay: Antiarrhythmic effect in coronary artery ligated dogs model at a dose of 5 mg/kg, value noted at end dose.; format: functional, Canis lupus familiaris, Heart
Method in brief: (§1)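 Coronary-ligated dogs with ventricular arrhythmias. Dosing was 5 mg/kg in 10–20 mL isotonic saline, given as an iv infusion over 5 min. Limb lead II ECG was monitored continuously for up to 6 h. Percent normal sinus beats was scored at control, end of dose, 20 min and 1 h. Values are mean ± SEM for three or more animals, mean ± SD for two.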

[3] = test system: Canis familiaris; assay: Antiarrhythmic effect in coronary artery ligated dogs model at a dose of 5 mg/kg, administered intravenously and value noted at 20 min; format: functional, Canis lupus familiaris, Heart; settings: route intravenous; method in brief: as §1
[4] = test system: Canis familiaris; assay: Antiarrhythmic effect in coronary artery ligated dog model at a dose of 5 mg/kg, administered intravenously and value noted at 1 hr; format: functional, Canis lupus familiaris, Heart; settings: route intravenous; method in brief: as §1
[5] = organism: Canis familiaris; assay: Compound was evaluated for the duration of sustained effect; format: functional, Canis lupus familiaris
Method in brief: (§2)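 Normal dogs received 5 mg/kg iv over 5 min, with heart rate tracked by continuous ECG. Dogs above 140 beats/min were followed until the rate fell to 140. The sustained effect was rated long (>2 h), moderate (0.5–2 h) or short (<0.5 h).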

[6] = organism: Canis familiaris; assay: Compound was evaluated for the degree of tachycardia.; format: functional, Canis lupus familiaris
Method in brief: (§3)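 Conscious normal dogs received 5 mg/kg iv over 5 min, with heart rate from limb lead II ECG. Tachycardia was graded as severe (≥200 beats/min), moderate (160–199), slight (<160 after a rise of ≥20) or none (change <20 beats/min).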

[7] = test system: Canis familiaris; assay: Compound was evaluated for the heart rate effect in normal dogs at a dose of 5 mg/kg, administered intravenously and value noted at 20 min.; format: functional, Canis lupus familiaris; settings: route intravenous
Method in brief: (§4)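 Conscious normal dogs, trained and sling-restrained, received the same iv dosing: 5 mg/kg infused over 5 min. Heart rate came from continuous limb lead II ECG at control, end of dose, 20 min and 1 h. Values are mean ± SD for two dogs.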

[8] = test system: Canis familiaris; assay: Compound was evaluated for the heart rate effect in normal dogs at a dose of 5 mg/kg, administered intravenously and value noted at 1h.; format: functional, Canis lupus familiaris; settings: route intravenous; method in brief: as §4
[9] = test system: Canis familiaris; assay: Compound was evaluated for the heart rate effect in normal dogs at a dose of 5 mg/kg, administered intravenously and value noted at end dose.; format: functional, Canis lupus familiaris; settings: route intravenous; method in brief: as §4
[10] = organism: Canis familiaris; assay: Compound was evaluated for the duration of sustained effect; 0.5-2; format: functional, Canis lupus familiaris; method in brief: as §2
[11] = organism: Canis familiaris; assay: Compound was evaluated for the degree of tachycardia; 160-199; format: functional, Canis lupus familiaris; method in brief: as §3
[12] = organism: Canis familiaris; assay: Compound was evaluated for the degree of tachycardia 160-199; format: functional, Canis lupus familiaris; method in brief: as §3
[13] = organism: Canis familiaris; assay: Compound was evaluated for the degree of tachycardia; format: functional, Canis lupus familiaris; method in brief: as §3

Cl.OC(CCCN1CCCCC1)(c1ccccc1)c1ccccn1 (stereo unspecified)
Activity rating [1]: 17 | Normal beats [2]: 97% | Normal beats [3]: 21% | Normal beats [4]: 8%

CC1CCCC(C)N1CCCC(O)(c1ccccc1)c1cccnc1.Cl (stereo unspecified)
Activity rating [1]: 13 | Normal beats [2]: 43% | Normal beats [3]: 16% | Normal beats [4]: 6%

Cc1ccccc1C(O)(CCCN1C(C)CCCC1C)c1ccccc1.Cl (stereo unspecified)
Duration [5]: >2 h | Activity rating [1]: 60 | Normal beats [2]: 92% | Heart rate [6]: <160 beats min-1 | Normal beats [3]: 61% | Heart rate [7]: 149 beats min-1 | Heart rate [8]: 151 beats min-1 | Normal beats [4]: 61% | Heart rate [9]: 155 beats min-1

CC1CCCC(C)N1CCCC(O)c1ccccc1.Cl (stereo unspecified)
Activity rating [1]: 35 | Normal beats [2]: 99% | Normal beats [3]: 45% | Normal beats [4]: 10%

CC1CCCC(C)N1CCCC(O)(c1ccccn1)c1ccccn1.Cl (stereo unspecified)
Activity rating [1]: 53 | Normal beats [2]: 90% | Normal beats [3]: 68% | Normal beats [4]: 32%

CC1CCCC(C)N1CCCC(O)(c1ccccc1)C1CCCCC1.Cl (stereo unspecified)
Duration [10]: 0.5 h | Activity rating [1]: 66 | Normal beats [2]: 98% | Normal beats [3]: 65% | Heart rate [7]: 152 beats min-1 | Heart rate [8]: 121 beats min-1 | Normal beats [4]: 68% | Heart rate [11]: 160 beats min-1 | Heart rate [9]: 176 beats min-1

CCC1CCCCN1CCCC(O)(c1ccccc1)c1ccccc1.Cl (stereo unspecified)
Activity rating [1]: 46 | Normal beats [2]: 87% | Normal beats [3]: 48% | Normal beats [4]: 37%

CC1CCCC(C)N1CCCC(c1ccccc1)c1ccccn1.Cl (stereo unspecified)
Activity rating [1]: 47 | Normal beats [2]: 62% | Normal beats [3]: 37% | Normal beats [4]: 67%

CC1CCCC(C)N1CCCC(C#N)(c1ccccc1)c1ccccc1.Cl (stereo unspecified)
Duration [5]: >2 h | Activity rating [1]: 82 | Normal beats [2]: 90% | Normal beats [3]: 88% | Heart rate [12]: 160 beats min-1 | Heart rate [7]: 147 beats min-1 | Heart rate [8]: 137 beats min-1 | Normal beats [4]: 65% | Heart rate [9]: 168 beats min-1

CC1CCCC(C)N1CCC(C(N)=O)(c1ccccc1)c1ccccc1.Cl (stereo unspecified)
Activity rating [1]: 39 | Normal beats [2]: 64% | Normal beats [3]: 51% | Normal beats [4]: 83%

CC1CCCC(C)N1CCC(O)(c1ccccc1)c1ccccc1.Cl (stereo unspecified)
Activity rating [1]: 86 | Normal beats [2]: 97% | Normal beats [3]: 96% | Heart rate [7]: 117 beats min-1 | Heart rate [8]: 130 beats min-1 | Normal beats [4]: 74% | Heart rate [9]: 137 beats min-1

CC(=O)NCC(CCCN1C(C)CCCC1C)(c1ccccc1)c1ccccc1.Cl (stereo unspecified)
Activity rating [1]: 62 | Normal beats [2]: 95% | Normal beats [3]: 71% | Normal beats [4]: 53%

CC1CCCC(C)N1CCCC(c1ccccc1)c1ccccc1.Cl (stereo unspecified)
Duration [5]: >2 h | Activity rating [1]: 94 | Normal beats [2]: 95% | Normal beats [3]: 97% | Beats/min [13]: >=200 | Beats/min [7]: 218 | Beats/min [8]: 179 | Normal beats [4]: 92% | Beats/min [9]: 255

CC1CCCC(C)N1CCCC(O)(c1ccccc1)c1ccccc1.Cl (stereo unspecified)
Activity rating [1]: 81 | Normal beats [2]: 96% | Normal beats [3]: 86% | Heart rate [7]: 155 beats min-1 | Heart rate [8]: 165 beats min-1 | Normal beats [4]: 76% | Heart rate [11]: 160 beats min-1 | Heart rate [9]: 187 beats min-1

CC1CCCC(C)N1CCCC(C(N)=O)(c1ccccc1)c1ccccc1.Cl (stereo unspecified)
Duration [5]: >2 h | Activity rating [1]: 91 | Normal beats [2]: 98% | Heart rate [6]: >200 beats min-1 | Normal beats [3]: 90% | Heart rate [7]: 223 beats min-1 | Heart rate [8]: 215 beats min-1 | Normal beats [4]: 94% | Heart rate [9]: 235 beats min-1

CC1CCC(C)N1CCCC(O)(c1ccccc1)c1ccccc1.Cl (stereo unspecified)
Duration [5]: >2 h | Activity rating [1]: 29 | Normal beats [2]: 69% | Heart rate [6]: >200 beats min-1 | Normal beats [3]: 39% | Heart rate [7]: 218 beats min-1 | Heart rate [8]: 193 beats min-1 | Normal beats [4]: 35% | Heart rate [9]: 243 beats min-1

CC1CCCC(C)N1CCC(C#N)(c1ccccc1)c1ccccc1.Cl (stereo unspecified)
Activity rating [1]: 70 | Normal beats [2]: 91% | Normal beats [3]: 72% | Normal beats [4]: 65%

CC1CCCC(C)N1CCCC(O)(c1ccccc1)c1ccncc1 (stereo unspecified)
Activity rating [1]: 13 | Normal beats [2]: 51% | Normal beats [3]: 11% | Normal beats [4]: 7%

CC1CCC(C)N1CCCCC(O)(c1ccccc1)c1ccccn1 (stereo unspecified)
Activity rating [1]: 42 | Normal beats [2]: 88% | Normal beats [3]: 52% | Normal beats [4]: 43%

CC1CCCC(C)N1CCCC(C#N)(c1ccccc1)c1ccccn1 (stereo unspecified)
Duration [5]: <0.5 h | Activity rating [1]: 36 | Normal beats [2]: 100% | Heart rate [6]: <160 beats min-1 | Normal beats [3]: 50% | Heart rate [7]: 154 beats min-1 | Heart rate [8]: 131 beats min-1 | Normal beats [4]: 97% | Heart rate [9]: 154 beats min-1

CC(=O)NCC(CCN1C(C)CCCC1C)(c1ccccc1)c1ccccc1 (stereo unspecified)
Duration [5]: <0.5 h | Activity rating [1]: 53 | Normal beats [2]: 82% | Heart rate [6]: <160 beats min-1 | Normal beats [3]: 62% | Heart rate [7]: 119 beats min-1 | Heart rate [8]: 103 beats min-1 | Normal beats [4]: 49% | Heart rate [9]: 141 beats min-1

CC1CCCC(C)N1CCC(CN)(c1ccccc1)c1ccccc1 (stereo unspecified)
Activity rating [1]: 50 | Normal beats [2]: 100% | Normal beats [3]: 61% | Normal beats [4]: 39%

CC1CCCC(C)N1CCCCC(O)(c1ccccc1)c1ccccc1 (stereo unspecified)
Duration [10]: 0.5 h | Activity rating [1]: 72 | Normal beats [2]: 99% | Normal beats [3]: 84% | Heart rate [7]: 139 beats min-1 | Heart rate [8]: 140 beats min-1 | Normal beats [4]: 51% | Heart rate [9]: 137 beats min-1

CC1CCCC(C)N1CCCC(C(N)=O)(c1ccccc1)c1ccccn1 (stereo unspecified)
Duration [10]: 0.5 h | Activity rating [1]: 80 | Normal beats [2]: 96% | Normal beats [3]: 87% | Heart rate [7]: 145 beats min-1 | Heart rate [8]: 129 beats min-1 | Normal beats [4]: 62% | Heart rate [11]: 160 beats min-1 | Heart rate [9]: 197 beats min-1

CC1CCCC(C)N1CC(O)(c1ccccc1)c1ccccc1 (stereo unspecified)
Activity rating [1]: 15 | Normal beats [2]: 56% | Normal beats [3]: 16% | Heart rate [7]: 92 beats min-1 | Heart rate [8]: 96 beats min-1 | Normal beats [4]: 16% | Heart rate [9]: 115 beats min-1

Cl.OC(CCCN1CCCCC1)(c1ccccc1)c1ccccc1 [DIPHENIDOL HYDROCHLORIDE]
Duration [5]: >2 h | Activity rating [1]: 39 | Normal beats [2]: 90% | Normal beats [3]: 54% | Heart rate [7]: 155 beats min-1 | Heart rate [8]: 142 beats min-1 | Normal beats [4]: 34% | Heart rate [11]: 160 beats min-1 | Heart rate [9]: 200 beats min-1

CC(C)N(CCC(C(N)=O)(c1ccccc1)c1ccccn1)C(C)C (stereo unspecified) [DISOPYRAMIDE]
Activity rating [1]: 49 | Normal beats [2]: 89% | Normal beats [3]: 60% | Normal beats [4]: 16%

CC1CCCC(C)N1CCCC(O)(c1ccccc1)c1ccccn1.Cl (stereo unspecified) [PIRMENOL HYDROCHLORIDE]
Duration [5]: >2 h | Activity rating [1]: 71 | Normal beats [2]: 94% | Normal beats [3]: 80% | Heart rate [7]: 172 beats min-1 | Heart rate [8]: 157 beats min-1 | Normal beats [4]: 59% | Heart rate [11]: 160 beats min-1 | Heart rate [9]: 194 beats min-1
